According to ChEMBL document CHEMBL1138789, “HCV NS5b RNA-dependent RNA polymerase inhibitors: from alpha,gamma-diketoacids to 4,5-dihydroxypyrimidine- or 3-methyl-5-hydroxypyrimidinonecarboxylic acids. Design and synthesis” (J Med Chem, 2004):
pIC50: −log10 of the molar value.

Columns and labels:
[1] = biological target: T1, RNA-directed RNA polymerase (Hepacivirus hominis, UniProt O39930); assay: Inhibitory concentration required to inhibit HCV RNA dependent RNA polymerase Nonstructural protein 5B in the presence of Mg2+ is determined
T1 sequence (O39930 whole entry): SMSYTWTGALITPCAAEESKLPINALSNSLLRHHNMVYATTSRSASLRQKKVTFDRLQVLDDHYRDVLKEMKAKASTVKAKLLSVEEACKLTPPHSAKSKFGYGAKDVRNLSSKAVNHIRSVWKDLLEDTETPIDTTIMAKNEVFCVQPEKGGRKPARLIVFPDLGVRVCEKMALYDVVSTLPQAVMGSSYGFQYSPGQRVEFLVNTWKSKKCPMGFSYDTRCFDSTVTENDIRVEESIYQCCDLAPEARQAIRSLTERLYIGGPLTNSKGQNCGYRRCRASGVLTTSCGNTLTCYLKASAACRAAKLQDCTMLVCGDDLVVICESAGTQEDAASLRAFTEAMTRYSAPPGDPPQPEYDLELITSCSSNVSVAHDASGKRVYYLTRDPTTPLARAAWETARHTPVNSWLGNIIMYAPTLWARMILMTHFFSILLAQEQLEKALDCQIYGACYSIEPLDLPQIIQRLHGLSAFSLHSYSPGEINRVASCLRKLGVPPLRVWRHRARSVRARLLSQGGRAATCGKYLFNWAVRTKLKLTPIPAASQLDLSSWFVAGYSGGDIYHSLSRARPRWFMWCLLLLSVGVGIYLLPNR

[2] = biological target: T1, RNA-directed RNA polymerase; assay: Inhibitory concentration required to inhibit HCV RNA dependent RNA polymerase Nonstructural protein 5B in the presence of Mn2+ is determined
[3] = biological target: Human immunodeficiency virus type 1 integrase (Human immunodeficiency virus 1, UniProt Q7ZJM1); assay: Inhibitory concentration required to inhibit HIV-integrase is determined
Sequence of Human immunodeficiency virus type 1 integrase (Q7ZJM1 whole entry): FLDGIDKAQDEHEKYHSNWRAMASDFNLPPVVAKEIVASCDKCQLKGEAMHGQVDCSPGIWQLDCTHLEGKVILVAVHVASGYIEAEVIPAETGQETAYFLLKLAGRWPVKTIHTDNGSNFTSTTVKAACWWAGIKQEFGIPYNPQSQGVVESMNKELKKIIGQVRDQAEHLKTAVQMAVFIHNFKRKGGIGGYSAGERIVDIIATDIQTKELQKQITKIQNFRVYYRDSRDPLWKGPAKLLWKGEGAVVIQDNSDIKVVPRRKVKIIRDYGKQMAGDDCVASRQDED

Rattus norvegicus [4] = organism: Rattus norvegicus; assay: Concentration required for irreversible binding to rat liver microsomes in presence of NADPH with GSH; type: functional
Outline: (§1)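 A tritium-labelled inhibitor was incubated with rat liver microsomes in the presence of NADPH for 4 h. Irreversible covalent binding was read as residual radioactivity bound to microsomal protein, expressed as pmol/mg protein.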

Rattus norvegicus [5] = organism: Rattus norvegicus; assay: Concentration required for irreversible binding to rat liver microsomes in presence of NADPH without GSH; type: functional; outline: as §1
[6] = biological target: Human immunodeficiency virus type 1 reverse transcriptase (Human immunodeficiency virus 1, UniProt Q72547); assay: Inhibitory concentration required to inhibit HIV-RT is determined
DNA polymerase I = DNA polymerase I (Escherichia coli, UniProt P00582); assay: Inhibitory concentration required to inhibit Klenow DNA-dependent DNA polymerase
Sequence of DNA polymerase I (P00582 whole entry): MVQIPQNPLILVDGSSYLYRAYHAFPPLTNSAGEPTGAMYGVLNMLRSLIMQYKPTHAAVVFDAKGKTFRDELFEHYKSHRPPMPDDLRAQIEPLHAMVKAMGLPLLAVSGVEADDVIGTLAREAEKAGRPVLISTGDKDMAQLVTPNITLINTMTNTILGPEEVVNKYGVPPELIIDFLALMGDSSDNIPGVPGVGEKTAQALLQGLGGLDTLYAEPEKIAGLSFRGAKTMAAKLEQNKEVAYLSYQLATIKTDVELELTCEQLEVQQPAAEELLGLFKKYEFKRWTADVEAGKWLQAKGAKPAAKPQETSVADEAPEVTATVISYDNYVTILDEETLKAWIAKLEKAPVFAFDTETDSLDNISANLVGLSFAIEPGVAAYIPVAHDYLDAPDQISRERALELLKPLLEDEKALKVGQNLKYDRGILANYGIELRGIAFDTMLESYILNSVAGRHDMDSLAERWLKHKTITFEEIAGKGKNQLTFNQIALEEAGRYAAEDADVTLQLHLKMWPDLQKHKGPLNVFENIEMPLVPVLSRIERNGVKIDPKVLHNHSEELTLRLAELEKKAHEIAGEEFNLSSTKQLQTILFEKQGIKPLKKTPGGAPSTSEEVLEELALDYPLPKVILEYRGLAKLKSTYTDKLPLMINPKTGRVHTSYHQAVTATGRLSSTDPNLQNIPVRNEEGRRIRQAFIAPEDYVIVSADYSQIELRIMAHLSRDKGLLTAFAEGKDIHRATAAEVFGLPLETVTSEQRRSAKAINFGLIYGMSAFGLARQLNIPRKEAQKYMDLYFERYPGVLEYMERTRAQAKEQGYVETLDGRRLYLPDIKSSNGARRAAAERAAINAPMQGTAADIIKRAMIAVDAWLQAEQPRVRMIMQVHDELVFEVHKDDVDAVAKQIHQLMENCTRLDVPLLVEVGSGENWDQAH

| pIC50 [2] | pIC50 [3] | Activity (Rattus norvegicus [4]) [pmol/mg] | Activity (Rattus norvegicus [5]) [pmol/mg] | pIC50 [6] | pIC50 (DNA polymerase I) | SMILES | pIC50 [1] |
| --- | --- | --- | --- | --- | --- | --- | --- |
| 6.00 |  |  |  |  |  | Cn1c(-c2cccc(O)c2)nc(C(=O)O)c(O)c1=O | 5.22 |
| 5.64 | < 4.30 | < 2 | < 2 | < 4.00 | < 4.00 | O=C(O)c1nc(-c2ccccc2)nc(O)c1O |  |
| 6.00 | < 4.30 |  |  | < 4.00 | < 4.00 | O=C(O)c1nc(-c2cccc(OCc3ccccc3)c2)[nH]c(=O)c1O | 4.82 |
|  |  | > 400 | > 400 |  |  | O=C(O)C(=O)/C=C(\O)c1ccccc1 |  |
| 5.85 | < 4.30 |  |  | 4.64 | < 4.00 | O=C(O)c1nc(-c2ccc(Cl)cc2)[nH]c(=O)c1O | 4.54 |
| 6.22 | < 4.30 |  |  | < 4.00 | < 4.00 | O=C(O)c1nc(-c2cccc(O)c2)nc(O)c1O | 5.24 |

| SMILES | pIC50 [2] | pIC50 [3] | Activity (Rattus norvegicus [4]) [pmol/mg] | Activity (Rattus norvegicus [5]) [pmol/mg] | pIC50 [6] | pIC50 (DNA polymerase I) | pIC50 [1] |
| --- | --- | --- | --- | --- | --- | --- | --- |
| O=c1[nH]c(-c2cccc(O)c2)ncc1O | < 4.30 |  |  |  |  |  | < 4.30 |
| COC(=O)c1nc(-c2ccc(Cl)cc2)[nH]c(=O)c1O | 4.52 |  |  |  |  |  | < 4.00 |
| COc1nc(-c2cccc(O)c2)nc(C(=O)O)c1O | < 4.30 |  |  |  |  |  | < 4.30 |
| COc1c(C(=O)O)nc(-c2ccc(Cl)cc2)[nH]c1=O | < 4.30 |  |  |  |  |  | < 4.30 |
